Measured values as given in PubChem BioAssay.
Inconclusive results are not listed. Activity calls are given as the source filed them.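 The calls were made as follows, unless noted: active = viability increase at or above a cutoff of the median across tested compounds plus 3 SD (cut at about 8.5% in these data, passing the limit was not always enough); inconclusive = some gains above the cutoff, reason not given; inactive = the rest.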

Tests used:
[1] = OD615 S. cerevisiae growth inhibition, permissive medium, pilot counter-assay, permissive growth control for S. cerevisiae lifespan shortening project (AID 705;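 active = growth inhibition above 25% in both replicates, a cutoff set 3 SD above the mean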); details: OD615, 24 h, at 10 µM, active compounds read high
Outline: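 assay system = Saccharomyces cerevisiae strain carrying genetically modified DeaD replicative-lifespan system | technique = absorbance (optical density) at 615 nm | buffer or medium = permissive raffinose/galactose medium | timing = cells pre-grown 4 h, then 24 h compound exposure, 30 °C humidified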

[2] = Restrictive medium S. cerevisiae growth inhibition, OD615, pilot screen of yeast lifespan reduction project, restrictive growth control (AID 706;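 active = growth inhibition above a set limit, 3 SD over mean compound inhibition, in both replicates, cut at about 43% in these data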;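 also: modified DeaD lifespan yeast strain shifted to restrictive glucose medium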); details: OD615, 48 h, at 10 µM, active compounds read high
Outline: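 System: modified S. cerevisiae. Buffer or medium: CSMM-D glucose medium. Incubation: 4 h pre-growth plus 48 h compound exposure, 30 °C. Detection: absorbance (optical density) measured at 615 nm.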

[3] = viability gain of MRP-1-high H69AR cells under doxorubicin, pilot screen, MRP-1 activator project, CellTiter-Glo, duplicate (AID 807); details: H69AR viability with doxorubicin, CellTiter-Glo luminescence; at 10 µM; active compounds read high;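 also: compound pretreatment 18-22 h then 72 h combined with doxorubicin; 0% = doxorubicin alone and 100% = vehicle without doxorubicin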
[4] = growth suppression of beta-catenin knockout HCT116, pilot screen, human colon tumor cells (AID 823;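 active = cell viability at or below a set limit in both duplicate runs, the limit being the all-compound median minus 4 SD, cut at about 23% in these data, passing the limit was not always enough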;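 also: 0% = wells killed by 20 µM Hyamine and 100% = untreated DMSO cell wells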); details: CellTiter-Glo, 60 h, at 10 µM, active compounds read low
[5] = growth suppression of PTEN-deleted HCT116, pilot screen, cell-based, HCT116 clonal line, CellTiter-Glo (AID 824;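 active = viability at or below 27.92% in each of two runs, the all-compound median minus 4 SD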;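 also: 0% = 20 µM Hyamine control and 100% = vehicle cell control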); details: 60 h, at 10 µM, active compounds read low
[6] = inhibitors of the yeast RAM network, pilot screen, dse1pr::URA3 reporter, 5-FOA selection (AID 869;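 active = inhibition over a set limit, the all-compound mean plus 3 SD, in both replicate runs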;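 also: 0% = DMSO wells with no growth and 100% = 10 µM 1-NA-PP1 with full growth; RAM network block rescues cells from 5-FOA so hits raise OD615 growth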); details: S. cerevisiae dse1pr::URA3 5-FOA growth, OD615, 2 d; at 10 µM; active compounds read high; strain carries analog-sensitive mutant Cbk1 kinase
[7] = RAM signaling pathway blockade in yeast – S. cerevisiae, Pdr1DBD-CYC8 efflux-inhibited sensitized strain, primary screen (AID 1298;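 active = RAM network inhibition above 8.4% in each of two replicates, 3 SD over the compound average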;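 also: 0% = DMSO untreated cells without growth and 100% = 10 µM 1-NA-PP1 full growth; higher means more yeast growth rescued from 5-FOA killing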); details: S. cerevisiae cbk1-as DSE1-URA3 strain, 5-FOA growth OD615, 2 d; at 50 µM; active compounds read high

c1ccc(OCc2nnc3sc(C4COc5ccccc5O4)nn23)cc1 (configuration not stated)
inactive: growth inhibition [1] 4.23% | growth inhibition [2] 5.81% | viability increase [3] -1.91% | viability [4] 99.4% | viability [5] 90% | inhibition [6] 2.56% | RAM network inhibition [7] 5.98%

CC(C)c1ccc(N(CC(=O)O)S(=O)(=O)c2cccnc2)cc1
inactive: growth inhibition [1] -2% | growth inhibition [2] 8.54% | viability increase [3] -1.28% | viability [4] 93.3% | viability [5] 98.7% | inhibition [6] -0.135% | RAM network inhibition [7] -1.88%

CCCN(CCC)CCCNC(=O)c1cc2c(=O)n(C)c3ccccc3c2n1C
inactive: growth inhibition [1] -3.03% | growth inhibition [2] -4.35% | viability increase [3] -6.97% | viability [4] 72.5% | viability [5] 77.1% | inhibition [6] 1.22% | RAM network inhibition [7] 3.47%

Cc1cccn2cc(-c3ccc(F)cc3)nc12
inactive: growth inhibition [1] 1.97% | growth inhibition [2] 15.1% | viability increase [3] -4.81% | viability [4] 87.2% | viability [5] 82.9% | inhibition [6] 1.56% | RAM network inhibition [7] -1.54%

Cc1ccccc1-c1nnc(-c2ccccc2)o1
inactive: growth inhibition [1] -0.03% | growth inhibition [2] -4.75% | viability increase [3] -4.15% | viability [4] 80.9% | viability [5] 83.1% | inhibition [6] 1.82% | RAM network inhibition [7] 0.2%

COc1ccc(-c2nc3cnccn3c2Nc2ccc3c(c2)OCO3)cc1
inactive: growth inhibition [1] -10.7% | growth inhibition [2] 3.96% | viability increase [3] -6.6% | viability [4] 70.9% | viability [5] 62.8% | inhibition [6] -0.105% | RAM network inhibition [7] 0.16%

CCOc1ccc(OCC)c(NC(=O)C2CCCN2S(=O)(=O)c2cccc3cccnc23)c1 (configuration not stated)
inactive: growth inhibition [1] -0.54% | growth inhibition [2] 8.82% | viability increase [3] -3.84% | viability [4] 69.8% | viability [5] 65.7% | inhibition [6] -0.48% | RAM network inhibition [7] 5.36%

CC(=O)c1c(C)[nH]c(C(=O)N2CCN(c3ncccn3)CC2)c1C
inactive: growth inhibition [1] -2.15% | growth inhibition [2] -5.67% | viability increase [3] -1.39% | viability [4] 86.8% | viability [5] 96.6% | inhibition [6] 1.43% | RAM network inhibition [7] -0.51%

O=C(Oc1ccccc1)N1CCN(c2ccc(F)cc2)CC1
inactive: growth inhibition [1] -11.1% | growth inhibition [2] -5.32% | viability increase [3] 1.92% | viability [4] 95.8% | viability [5] 85.5% | inhibition [6] 0.665% | RAM network inhibition [7] 5.1%

C=CCSc1nnc(-c2cc(Br)ccc2N)c(=O)[nH]1
inactive: growth inhibition [1] -14.6% | growth inhibition [2] -18% | viability increase [3] 0.99% | viability [4] 102% | viability [5] 96.5% | inhibition [6] 0.7% | RAM network inhibition [7] 2.42%

COc1ccccc1CNS(=O)(=O)c1ccc2c(c1)oc(=O)n2C
inactive: growth inhibition [1] -4.47% | growth inhibition [2] -0.685% | viability increase [3] -0.99% | viability [4] 101% | viability [5] 86.7% | inhibition [6] 0.795% | RAM network inhibition [7] 0.32%

COc1cccc(C2NC(=O)NC(C)=C2C(=O)Nc2ccc(C)cc2)c1OC (configuration not stated)
inactive: growth inhibition [1] -1.23% | growth inhibition [2] -4.83% | viability increase [3] 0.13% | viability [4] 98.5% | viability [5] 99.7% | inhibition [6] 0.455% | RAM network inhibition [7] 6.12%

CCCCOc1ccccc1C1C(C(=O)OC)=CN(CC)C=C1C(=O)OC
inactive: growth inhibition [1] -6.49% | growth inhibition [2] 0.595% | viability increase [3] -5.35% | viability [4] 73.8% | viability [5] 70.9% | inhibition [6] 3.23% | RAM network inhibition [7] 6.73%

CCn1cc(SCC(N)=O)c2ccccc21
inactive: growth inhibition [1] -13.8% | growth inhibition [2] -17.4% | viability increase [3] 0.17% | viability [4] 99.1% | viability [5] 92.3% | inhibition [6] 1.14% | RAM network inhibition [7] 8.71%

O=C(C1CCC(Cn2c(=O)[nH]c3ccccc3c2=O)CC1)N1CCN(c2ccccc2)CC1 (configuration not stated)
inactive: growth inhibition [1] -14.3% | growth inhibition [2] -1.08% | viability increase [3] 2.93% | viability [4] 82.6% | viability [5] 67.6% | inhibition [6] 1.81% | RAM network inhibition [7] 6.69%

Cc1c(C(=O)NCCCN2CCOCC2)sc2nc(-c3ccccc3)cn12
inactive: growth inhibition [1] -10.7% | growth inhibition [2] -11.8% | viability increase [3] -1.59% | viability [4] 92.2% | viability [5] 96% | inhibition [6] 3.44% | RAM network inhibition [7] -0.37%

N#Cc1ccc(Oc2cccc(C(=O)O)c2)cc1C#N
inactive: growth inhibition [1] -13.1% | growth inhibition [2] -3.21% | viability increase [3] -0.11% | viability [4] 94.8% | viability [5] 92.7% | inhibition [6] 1.34% | RAM network inhibition [7] 2.14%

O=C1CC(C(=O)Nc2nccs2)C(c2ccccc2)O1 (configuration not stated)
inactive: growth inhibition [1] -4.84% | growth inhibition [2] -14.8% | viability increase [3] -0.76% | viability [4] 107% | viability [5] 99.3% | inhibition [6] 0.94% | RAM network inhibition [7] 0.09%

C=C(C)c1cccc(C(C)(C)NC(=O)N2CCN(c3ccccn3)CC2)c1
inactive: growth inhibition [1] -11.1% | growth inhibition [2] 0.485% | viability increase [3] -0.48% | viability [4] 75.8% | viability [5] 89.6% | inhibition [6] 1.06% | RAM network inhibition [7] 1.43%

O=C1CC(c2ccco2)Sc2nc3ccccc3n21 (configuration not stated)
inactive: growth inhibition [1] -10.5% | growth inhibition [2] 13.4% | viability increase [3] -3.98% | viability [4] 67.2% | viability [5] 80.3% | inhibition [6] 0.365% | RAM network inhibition [7] 1.62%

O=C1c2ccccc2C(=O)N1CCC(=O)N1CCCc2ccccc21
inactive: growth inhibition [1] -19.9% | growth inhibition [2] -13.7% | viability increase [3] -0.26% | viability [4] 93.8% | viability [5] 96.8% | inhibition [6] 2.32% | RAM network inhibition [7] 7.36%

CCC(C)NC(=O)c1cnc2n(c1=O)CCS2 (configuration not stated)
inactive: growth inhibition [1] 0.08% | growth inhibition [2] -1.8% | viability increase [3] 1.88% | viability [4] 103% | viability [5] 103% | inhibition [6] 1.18% | RAM network inhibition [7] 1.25%

C=CCNC(=O)C1CC(=O)N(c2ccc(Br)cc2)C1 (configuration not stated)
inactive: growth inhibition [1] -16.9% | growth inhibition [2] -14.1% | viability increase [3] -1.65% | viability [4] 95.5% | viability [5] 95.3% | inhibition [6] 0.655% | RAM network inhibition [7] 0.56%

C=CCSC1=N/C(=C\c2ccsc2)C(=O)S1
inactive: growth inhibition [1] 7.03% | growth inhibition [2] 27.8% | viability increase [3] -2.48% | viability [4] 98.1% | viability [5] 93% | inhibition [6] 0.475% | RAM network inhibition [7] 0.97%

Cc1ccccc1CNc1nc(N)n(-c2ccccc2)n1
inactive: growth inhibition [1] -0.29% | growth inhibition [2] 2.71% | viability increase [3] -1.74% | viability [4] 104% | viability [5] 98.1% | inhibition [6] 0.48% | RAM network inhibition [7] 4.87%

O=c1cc(CSc2nnc(-c3ccccc3)o2)c2ccccc2[nH]1
inactive: growth inhibition [1] -4.87% | growth inhibition [2] -3.43% | viability increase [3] 0.91% | viability [4] 99.2% | viability [5] 102% | inhibition [6] 2.32% | RAM network inhibition [7] 6.08%

O=C(CN1CCN(C2CCCCC2)CC1)Nc1ccccc1N1CCCCC1
inactive: growth inhibition [1] -12.3% | growth inhibition [2] -31.2% | viability increase [3] -4.35% | viability [4] 71.5% | viability [5] 77.7% | inhibition [6] 0.16% | RAM network inhibition [7] 5.95%

CCCc1cc(C(=O)Nc2sc3c(c2C(=O)OCC)CCCC3)no1
inactive: growth inhibition [1] -19% | growth inhibition [2] -10.2% | viability increase [3] 1.82% | viability [4] 104% | viability [5] 99.5% | inhibition [6] 3.09% | RAM network inhibition [7] 3.28%

Cc1cc(C)c(S(=O)(=O)Nc2ccc(OCC(=O)O)cc2)c(C)c1
inactive: growth inhibition [1] -6.34% | growth inhibition [2] -3.2% | viability increase [3] -0.81% | viability [4] 93.7% | viability [5] 90.5% | inhibition [6] -0.28% | RAM network inhibition [7] -0.63%

Brc1cccc(-c2nnc3sc(CNCc4ccco4)cn23)c1
inactive: growth inhibition [1] 1.61% | viability increase [3] -4.13% | viability [4] 94.2% | viability [5] 99.3% | inhibition [6] 1.97% | RAM network inhibition [7] 8.75%
active: growth inhibition [2] 47.3%

O=C(Cn1ncc2c(=O)oc3ccccc3c21)NCC1COc2ccccc2O1 (configuration not stated)
inactive: growth inhibition [1] 4.09% | growth inhibition [2] -10.9% | viability increase [3] -1.36% | viability [4] 103% | viability [5] 98.2% | inhibition [6] 2.72% | RAM network inhibition [7] 3.56%

CCCCCn1c(CNC(=O)CCC)nc2ccccc21
inactive: growth inhibition [1] -7.29% | growth inhibition [2] -2.36% | viability increase [3] -2.97% | viability [4] 101% | viability [5] 96.4% | inhibition [6] 2.5% | RAM network inhibition [7] 0.64%

CCOc1ccccc1NC(=O)CN(c1cc(C)cc(C)c1)S(=O)(=O)c1c(C)noc1C
inactive: growth inhibition [1] -22.6% | growth inhibition [2] -12.1% | viability increase [3] -1.39% | viability [4] 106% | viability [5] 95.1% | inhibition [6] 1.51% | RAM network inhibition [7] 1.81%

CN1CCN(C(=O)c2cc3c(s2)-c2ccccc2S(=O)(=O)C3)CC1
inactive: growth inhibition [1] -2.05% | growth inhibition [2] -0.515% | viability increase [3] -1.76% | viability [4] 103% | viability [5] 98.5% | inhibition [6] 1.8% | RAM network inhibition [7] 0.72%

O=C(Cn1nc(C(=O)O)c2ccccc2c1=O)NCC1CCCO1 (configuration not stated)
inactive: growth inhibition [1] -4.73% | growth inhibition [2] -13.3% | viability increase [3] -0.44% | viability [4] 103% | viability [5] 102% | inhibition [6] 1.71% | RAM network inhibition [7] 6.89%

CCn1c(=O)cc(O)c2ccccc21
inactive: growth inhibition [1] 1.77% | growth inhibition [2] -10.1% | viability increase [3] -1.68% | viability [4] 99% | viability [5] 94% | inhibition [6] 2.01% | RAM network inhibition [7] 1.28%
